Data from ChEMBL document CHEMBL1255483, “Intra- and extracellular activities of dicloxacillin against Staphylococcus aureus in vivo and in vitro” (Antimicrob Agents Chemother, 2010).
Calls of active or inactive are those of the source. The rule behind the calls is not given here.

What was measured:
[1] = fT>MIC in Staphylococcus aureus E19977 infected NMRI mouse at 240 mg/kg administered every 6 hrs; assay type: functional
In short: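 Calculated percentage of 24 h at steady state that free plasma DCX exceeds the strain MIC (microdilution, pH 7.4). Concentrations were simulated from single subcutaneous dose plasma curves in NMRI mice (S. lutea bioassay), adjusted with a square-root model of concentration-dependent free fraction from ultrafiltration. The regimen was dosed subcutaneously in mice infected intraperitoneally with 10^7.4 CFU, and peritoneal CFU were read after 24 h of therapy.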

Staphylococcus aureus [2] = test: Bacteriostatic activity against Staphylococcus aureus ATCC 25923 after 24 hrs; assay type: functional
In short: (§1)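 Extracellular broth time- and concentration-kill test. The inoculum was ~10⁶ CFU/ml, exposed to a wide range of DCX concentrations, with CFU counted after 5 and 24 h. The read-out was Δlog CFU/ml versus time zero (mean ± SD, n = 3). A sigmoidal fit with slope 1 gave Emax and EC50. Cstatic was read by graphical interpolation as the concentration giving no change from the inoculum.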

Staphylococcus aureus [3] = test: Bacteriostatic activity against Staphylococcus aureus E19977 at MIC between 5 to 24 hrs; assay type: functional, organism-based; in short: as §1
Staphylococcus aureus [4] = test: Bactericidal activity against Staphylococcus aureus ATCC 25923 assessed as log reduction in bacterial count at MIC after 5 hrs by time-kill assay; assay type: functional
In short: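 Broth time-kill: MSSA at 10⁶ CFU/ml exposed to a wide range of dicloxacillin concentrations. CFU counted after 5 and 24 h and expressed as change in log₁₀ CFU/ml from time zero. Multiples refer to the MIC by CLSI microdilution at pH 7.4. n = 3.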

Staphylococcus aureus [5] = test: Bactericidal activity against Staphylococcus aureus E19977 assessed as log change in bacterial count after 24 hrs; assay type: functional; in short: as §1
[6] = Ratio of fCmax in NMRI mouse at 120 mg/kg administered every 6 hrs to MIC for Staphylococcus aureus E19977; assay type: functional
In short: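 Free Cmax/MIC was modelled, not measured. Single-dose subcutaneous plasma curves from NMRI mice were projected to the multiple-dose regimens. Free fraction came from a square-root fit of unbound fraction versus total concentration. Binding was measured by ultrafiltration of mouse plasma spiked with 10–400 mg/liter and held 1 h at 37°C. MIC was for strain E19977.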

In the case of `Cc1onc(-c2c(Cl)cccc2Cl)c1C(=O)N[C@@H]1C(=O)N2[C@@H]1SC(C)(C)[C@@H]2C(=O)O` [DICLOXACILLIN], the “fT>MIC” value [1] was 65.28%, the Activity (Staphylococcus aureus [2]) was 0.07 mg/L and the Activity (Staphylococcus aureus [3]) was “Active”. It also gave an FC (Staphylococcus aureus [4]) of less than 1, an Emax (Staphylococcus aureus [5]) of -3.81 deltalog10CFU/ml and a Ratio [6] of 61.6.
